Only some compounds are listed: those with a hit (about 3.5% of all), similar ones and a draw of the others.
MrgX1 agonist = activates human MrgX1 receptor signaling | Q96LB2 | MrgX1-HEK293 cells, Fluo-4 calcium fluorescence, agonist mode; hits give high values | B-score at 10 µM | actives 0.44% (n = 310,000) | AID 588627;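 active = calcium response B-score plate-corrected fluorescence ratio at least 3 library SD, with starting fluorescence B-score inside 5 SD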
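Material: MrgX1-expressing HEK293 cells / Dosing: compound as first of three additions / Incubation: overnight seeding, then 1 h dark dye loading / Signal: Fluo-4 NW calcium fluorescence / Evaluation: B-scored fluorescence response ratio / Benchmarks: positive and negative control wells on each plate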
MrgX1 PAM = human MrgX1 positive allosteric modulation, primary screen; MrgX1-HEK293, Fluo-4 calcium flux, FDSS; hits give high values; B-score at 10 µM; actives 0.63% (n = 310,000); AID 588675;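 active = plate-corrected calcium response at least 3 library SD above typical, normal starting fluorescence, not activating the receptor alone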;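 also: compound read alongside a low EC10 to EC30 dose of BAM8-22 agonist; peak minus trough fluorescence over baseline measured at the second addition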
MrgX1 antag = human MrgX1 receptor antagonism, primary screen; Q96LB2; MRGX1-HEK293 calcium flux, Fluo-4, BAM8-22 antagonism; hits give low values; B-score at 10 µM; actives 1.3% (n = 310,000);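 active = calcium-response B-score plate-corrected more than 3 library SD below zero, starting fluorescence within 5 deviations, no agonist response on first addition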;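 also: peak minus trough fluorescence over baseline after final BAM8-22 challenge near maximal dose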
RGS4 pot = potentiators or activators of RGS4 | actives 0.92% (n = 310,000) | HEK293 M3R/inducible RGS4, carbachol calcium flux Fluo4; hits give low values | B-score at 10 µM;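 active = B-score of the integrated calcium signal more than 4 SD below the library mean, with starting fluorescence not abnormally high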;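 also: negative B-score means reduced calcium response which marks RGS4 activation or potentiation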
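test system = HEK293 cells with stable M3R and inducible RGS4 | schedule = recording 10 s baseline at 1 Hz, 100 s post-agonist | technique = Fluo4-AM (2 µM) calcium-flux fluorescence, kinetic read | measure = Agonist-evoked peak-minus-minimum fluorescence over baseline, integrated ratio, B score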
RGS4 block = human RGS4 inhibition. P49798. HEK293 M3R/RGS4 inducible, Fluo-4 calcium flux; hits give high values; triggered by carbachol at its EC20. B-score at 10 µM. actives 0.45% (n = 310,000). AID 463165;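 active = B-score, a plate-corrected calcium signal, over three deviations above library mean, with baseline fluorescence within five deviations of library mean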;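 also: RGS4 expression induced by doxycycline in cells with stable M3 receptor; B-score is computed from the integrated fluorescence ratio over baseline after carbachol; higher B-score means a larger calcium signal and so more RGS4 inhibition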
Target sequence (P49798 whole entry, looked up): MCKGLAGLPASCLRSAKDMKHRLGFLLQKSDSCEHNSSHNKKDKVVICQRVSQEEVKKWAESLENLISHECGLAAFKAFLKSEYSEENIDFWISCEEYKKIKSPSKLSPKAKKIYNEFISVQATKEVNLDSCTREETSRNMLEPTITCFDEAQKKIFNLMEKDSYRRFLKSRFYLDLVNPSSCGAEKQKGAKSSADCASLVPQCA
MrgX1 ant reconf = reconfirmed antagonist of human MrgX1 receptor signaling; actives 19% (n = 2,300); remaining BAM8-22 calcium response % of control (hits give low values), % at 10 µM; shares compounds with MrgX1 antag; MrgX1-HEK293, BAM8-22 calcium flux, Fluo-4; hits give low values;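 active = remaining agonist calcium response no higher than 100% minus 3 SD of agonist-only control wells, with starting fluorescence near control levels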;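 also: agonist BAM8-22 given at a near maximal EC90 to ECmax level; peak minus minimum fluorescence divided by baseline after agonist addition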
HEK293 Ca flux = activity in parental HEK293 cells lacking MrgX1. shares compounds with MrgX1 antag. Fluo-4 calcium fluorescence, FDSS. fluorescence ratio F(max-min)/F0 at 10 µM. actives 2% (n = 4,000);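 active = duplicate-averaged calcium fluorescence ratio at least three times the standard deviation of buffer wells, a nonspecific response in parental cells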
HEK293 Ca counter = activity in parental HEK293 cells without MrgX1; shares compounds with MrgX1 antag; parental HEK293 calcium flux, Fluo-4 fluorescence ratio; hits give high values; fluorescence ratio F(max-min)/F0 at 10 µM; actives 0.4% (n = 4,000);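 active = calcium fluorescence ratio, averaged over duplicates, at least 3 SD of the buffer-well ratio, meaning a nonspecific response in receptor-free cells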;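 also: untransfected parental HEK293 lacking MrgX1 used as counterscreen for MrgX1 allosteric activators; fluorescence change taken during the second addition on a kinetic imager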
HEK293 Ca cntr2 = MrgX1 activator counter-screen hit in parental HEK293 cells. shares compounds with MrgX1 antag. Fluo-4 calcium fluorescence (FDSS); hits give high values. fluorescence ratio F(max-min)/F0 at 10 µM. actives 8.7% (n = 4,000);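 active = calcium fluorescence ratio at least three times the spread of buffer wells, meaning a non-specific response in parental cells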
* marks the source's active call; other numbers are inactive results; i = inactive; / = no result given.

SMILES	MrgX1 agonist	MrgX1 PAM	MrgX1 antag	RGS4 pot	RGS4 block	MrgX1 ant reconf	HEK293 Ca flux	HEK293 Ca counter	HEK293 Ca cntr2
CCC1CCCCN1CCCNC(=O)c1cn(CC)c2ccc(S(=O)(=O)N(C)C3CCCCC3)cc2c1=O (centres undefined)	i	i	i	i	i	/	/	/	/
Cc1cc(N2C(=O)CC(N3CCN(c4ccc(C(=O)c5cccs5)cc4)CC3)C2=O)no1 (centres undefined)	i	i	-5.04*	i	i	i	i	i	i
O=C(NC1CCCC1)c1ccc(CNc2c(N3CCOCC3)c(=O)c2=O)cc1	i	i	i	i	i	/	/	/	/
Cc1ccc(C)c(-c2nnc(NC(=O)CCS(=O)(=O)c3ccc(F)cc3)o2)c1	i	i	-4.71*	i	i	i	i	i	i
Cc1cc(Nc2ccccc2)n(-c2ccc(C(=O)O)cc2)n1	i	i	-4.53*	i	i	i	i	i	i
Cc1occc1C(=O)Nc1sc2c(c1C(N)=O)CCCCC2	i	i	-6.48*	i	i	i	i	i	i
CCOC(=O)c1cc2c(=O)n3ccccc3nc2n(Cc2ccco2)c1=NC(=O)c1cccnc1	i	i	-14.9*	i	i	i	i	i	i
C[C@H](NC(=O)N1CCn2c1nc1ccccc12)C(=O)NCC1CCCO1 (some centres undefined)	i	i	i	i	i	/	/	/	/
CC(C)(C)c1ccc(OCCC(=O)OCC(=O)NC2CCS(=O)(=O)C2)cc1 (centres undefined)	i	i	-5.28*	i	i	i	i	i	i
CC1(C)OC2C(O1)[C@@H](CO)O[C@H]2n1cnc2c(N)ncnc21 (some centres undefined)	i	i	i	i	i	/	/	/	/
COc1ccccc1CNC(=O)C1CCC1	i	i	-7.9*	i	i	82.1%*	i	i	i
CCOC(=O)C1CCN(C(=O)CCc2ccccc2)CC1	i	i	-7.93*	i	i	i	i	i	i
CSc1ccc(CN2CCN(Cc3ccccc3)C(CCO)C2)cc1 (centres undefined)	i	i	-4.84*	i	i	82.7%*	i	i	i
NC(=O)c1ccc(NC(=O)c2cnc3ccccc3n2)cc1	i	i	i	i	i	/	/	/	/
C=CCn1c(Cc2cccs2)nnc1SCC(=O)NC1CC1	i	i	-8.77*	i	i	i	i	i	i
O=C(CC12CC3CC(CC(C3)C1)C2)N/N=C/c1ccncc1	i	i	i	i	i	/	/	/	/
Cc1cc(NC(=O)CSc2nc(=O)n3cc(Cl)ccc3n2)no1	i	i	-8.17*	i	i	73.0%*	i	i	i
O=C(Nc1cccc(S(=O)(=O)Nc2ccc(Cl)cc2)c1)c1ccc[n+]([O-])c1	i	i	i	i	i	/	/	/	/
CCCCNC(=O)c1ccc(CS(=O)(=O)c2ccccc2OC)o1	i	i	i	i	i	/	/	/	/
CN(C)c1ccnc2sc3c(=O)n(-c4ccccc4)cnc3c12	i	i	-4.62*	i	i	i	i	i	i
CCOc1ccc(C(=O)N2CCc3ccccc32)cc1OCC	i	i	i	i	i	/	/	/	/
CC(C)(Oc1ccc(Cl)cc1)C(=O)NCC(c1ccco1)N1CCCCC1 (centres undefined)	i	i	-4.84*	i	i	i	i	i	i
